Assay results published in ChEMBL document CHEMBL2321791, “A new cytotoxic quinolone alkaloid and a pentacyclic steroidal glycoside from the stem bark of Crataeva nurvala: study of anti-proliferative and apoptosis inducing property” (Eur J Med Chem, 2013).
Active and inactive are the calls of the source. The calls are words filed in the database; no cut-off is given here.

Experiments:
[1] = test system: PC-3; test: Cytotoxicity against human PC3 cells; format: functional, cell-based
Summary of the method: (§1)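 MTT viability assay. Cells were plated at 3 × 10³ cells/well and treated in triplicate with a range of concentrations, with final DMSO at 0.2%. After 48 h incubation, MTT (0.5 mg/mL) was added for a further 4 h at 37 °C. Formazan was read by optical density at 570 nm and percentage viability calculated.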

[2] = test system: MCF7; test: Cytotoxicity against human MCF7 cells; format: functional, cell-based; summary of the method: as §1
[3] = test system: HeLa; test: Cytotoxicity against human HeLa cells; format: functional, cell-based; summary of the method: as §1
[4] = test system: HeLa; test: Cell cycle arrest in human HeLa cells assessed as cells at G0 phase at 1 uM measured after 24 hrs by propidium iodide/FACS analysis (reference value: 68.6%); format: functional
[5] = test system: HeLa; test: Cell cycle arrest in human HeLa cells assessed as cells at G1 phase at 1 uM measured after 24 hrs by propidium iodide/FACS analysis (reference value: 14.7%); format: functional
[6] = test system: PC-3; test: Cytotoxicity against human PC3 cells at 50 uM measured after 48 hrs by MTT assay; format: cell-based; details: pc-3, 48 h; summary of the method: as §1
[7] = test system: HeLa; test: Cytotoxicity against human HeLa cells at 50 uM measured after 48 hrs by MTT assay; format: cell-based; summary of the method: as §1
[8] = test system: HeLa; test: Cell cycle arrest in human HeLa cells assessed as cells at G0 phase at 50 uM measured after 24 hrs by propidium iodide/FACS analysis (reference value: 68.6%); format: functional
[9] = test system: HeLa; test: Cell cycle arrest in human HeLa cells assessed as cells at G1 phase at 50 uM measured after 24 hrs by propidium iodide/FACS analysis (reference value: 14.7%); format: functional
[10] = test system: MCF7; test: Inhibition of cell migration in human MCF7 cells at 80 uM for 24 hrs by wound healing assay; format: functional, cell-based
Summary of the method: (§2)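 Wound-healing (scratch) assay. Cells were seeded at 5.5 × 10⁵ cells/well in 6-well plates and grown overnight to a confluent monolayer. After 24 h serum starvation, the monolayer was scratched with a pipette tip, washed with serum-free medium and photographed at 0 h. Cells were then treated for 24 h in 1% serum medium with compound or DMSO vehicle. Scratched area was quantified in three random fields per treatment across three independent experiments.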

[11] = test system: MCF7; test: Inhibition of cell migration in human MCF7 cells at 50 uM for 24 hrs by wound healing assay; format: functional, cell-based; summary of the method: as §2
[12] = test system: PC-3; test: Inhibition of cell migration in human PC3 cells at 50 uM for 24 hrs by wound healing assay; format: functional, cell-based; summary of the method: as §2
[13] = test system: PC-3; test: Inhibition of cell migration in human PC3 cells at 80 uM for 24 hrs by wound healing assay; format: functional, cell-based; summary of the method: as §2
[14] = test system: HeLa; test: Inhibition of cell migration in human HeLa cells at 80 uM for 24 hrs by wound healing assay; format: functional, cell-based; summary of the method: as §2
[15] = test system: PC-3; test: Inhibition of colony formation in human PC3 cells at sub-lethal dose measured after 5 days by colony formation assay; format: functional, cell-based
Summary of the method: (§3)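 Clonogenic assay. Cells were seeded at 1 × 10³ cells/well in 6-well plates, and the medium was replaced after 24 h. Cells were then exposed to various concentrations of compound, alongside DMSO vehicle, for 5 days at 37 °C in 5% CO₂. Colonies were fixed with 4% paraformaldehyde, stained with 0.5% crystal violet, then counted and averaged over randomly chosen fields (n = 3).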

[16] = test system: HeLa; test: Inhibition of cell migration in human HeLa cells at 50 uM for 24 hrs by wound healing assay; format: functional, cell-based; summary of the method: as §2
[17] = test system: HeLa; test: Inhibition of colony formation in human HeLa cells at sub-lethal dose measured after 5 days by colony formation assay; format: functional, cell-based; summary of the method: as §3
[18] = test system: HeLa; test: Inhibition of colony formation in human HeLa cells measured after 5 days by colony formation assay; format: functional, cell-based; summary of the method: as §3

Row | Structure (SMILES) | Activity [1] | Activity [2] | Activity [3] | Activity [4] [%] | Activity [5] [%] | Activity [6] | Activity [7] | Activity [8] [%] | Activity [9] [%] | Activity [10] | Activity [11] | Activity [12] | Activity [13] | Activity [14] | Activity [15] | Activity [16] | Activity [17] | Activity [18]
1 | COc1cc(OC)c2c(=O)c(-c3ccccc3)cn(C)c2c1 | inactive | inactive | inactive | – | – | – | – | – | – | – | – | – | – | – | – | – | – | –
2 | COc1cc(OC)c2c(O)c(-c3ccccc3)cnc2c1 | inactive | inactive | inactive | – | – | – | – | – | – | – | – | – | – | – | – | – | – | –
3 | CC[C@@]1(O)C(=O)OCc2c1cc1n(c2=O)Cc2cc3ccccc3nc2-1 [CAMPTOTHECIN] | – | – | – | 68.6 | 17.7 | – | – | – | – | – | – | – | – | – | – | – | – | –
4 | CCn1cc(-c2ccccc2)c(=O)c2c(OC)cc(OC)cc21 [CRATAEMINE] | – | – | – | – | – | Non-toxic | Non-toxic | 76.8 | 17.2 | inactive | inactive | Active | Active | Active | Active | Active | Active | Dose-dependent effect
5 | CC(C)[C@@H]1CC[C@@H](C)[C@H]2[C@@H]1C[C@H]1[C@@H]3CC=C4C[C@@H](O[C@@H]5O[C@H](CO)[C@@H](O)[C@H](O)[C@H]5O)CC[C@]4(C)[C@H]3CC[C@]21C [CRATAENOSIDE] | – | – | – | – | – | Non-toxic | Non-toxic | 63.5 | 22.5 | inactive | inactive | Active | Active | Active | Active | Active | Active | Dose-dependent effect
